# Test results reported in ChEMBL document CHEMBL5029200, “Imidazoline- and Benzamidine-Based Trypanosome Alternative Oxidase Inhibitors: Synthesis and Structure-Activity Relationship Studies” (ACS Med Chem Lett, 2022).
# pEC50, pIC50: −log10 of the molar value.
# Legend:
# [1] = system: Trypanosoma brucei brucei; test: Inhibition of recombinant Trypanosoma brucei brucei delta MTS TAO using ubiquinol as substrate measured at 40 uM after 2 mins by UV-vis spectrophotometry
# [2] = Inhibition of recombinant Trypanosoma brucei brucei delta MTS TAO using ubiquinol as substrate measured after 2 mins by UV-vis spectrophotometry
# [3] = Selectivity index, ratio of CC50 for HEK293 cells to EC50 for antitrypanosomal activity against bloodstream form trypomastigotes of wild type Trypanosoma brucei brucei Lister 427; assay type: toxicity; settings: human, read-out: Selectivity Index
# In short: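 Selectivity index = CC50 in HEK cells divided by EC50 against wild-type Lister 427. HEK cytotoxicity by resazurin assay. […] Both values from sigmoidal variable-slope nonlinear regression. n = 3.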
# [4] = system: Trypanosoma brucei brucei; test: Inhibition of recombinant Trypanosoma brucei brucei delta MTS TAO using ubiquinol as substrate measured at 40 uM after 2 mins by UV-vis spectrophotometry
# [5] = system: Trypanosoma brucei brucei; test: Antitrypanosomal activity against bloodstream form trypomastigotes of wild type Trypanosoma brucei brucei Lister 427 assessed as reduction in parasite viability by resazurin-based assay; assay type: functional, organism-based
# In short: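 Monomorphic bloodstream-form trypanosomes grown in complete HMI-9 with 10% fetal bovine serum. Resazurin viability assay using 23 doubling dilutions of each compound, starting at 100 μM. EC50 obtained by nonlinear regression fitted to a variable-slope sigmoid. n = 3.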
structure (smiles),measurement,setting,value
Cc1cc(O)cc(O)c1C(=O)NCCCOc1ccc(C(=N)N)cc1,inhibition,[1],48%
same,pIC50,[2],< 4.40
Cc1cc(O)cc(O)c1C(=O)NCCCCCCCCCCCCCCOc1ccc(C(=N)NO)cc1,selectivity ratio,[3],6.9
Cc1cc(O)cc(O)c1C(=O)NCCCCCCCCCCCCCCOc1ccc(C(=N)N)cc1,selectivity ratio,[3],10.7
C/C(=C\Cc1c(O)c(Cl)c(C)c(C=O)c1O)CC/C=C(\C)[C@@H]1CC(=O)C(C)(C)O1,inhibition,[4],100%
Cc1cc(O)cc(O)c1C(=O)NCCCCCCCCCCCCOc1ccc(C2=NCCN2)cc1,pEC50,[5],5.77
Cc1cc(O)cc(O)c1C(=O)NCCCCCCOc1ccc(C#N)cc1,selectivity ratio,[3],6.6
